Assay results published in PMC3390238 (Science Translational Medicine, 2012).
Where two headings read alike, the source gives them in different places. One block for each molecule: values may come before it. Positions of bridges follow the written chain, without caps; N, C: chain ends. Non-standard residues stand in square brackets, D forms with d. Residues, ends and D or L forms follow the SMILES beside them. hArg = N=C(N)NCCCC[C@H](N)C(=O)O; Mpa = O=C(O)CCS

Experiments:
[1] = system: platelet adhesion/aggregation to collagen; experiment: Platelet adhesion/aggregation to collagen; format: cell-based, human
[2] = biological target: platelet αIIbβ3 (Homo sapiens, UniProt P05106+P08514); experiment: Priming assay: induction of fluorescent fibrinogen binding to platelets; format: cell-based; details: for incremental fibrinogen binding: one experiment
[3] = biological target: T1, αIIbβ3 (Homo sapiens, UniProt P05106+P08514); experiment: Platelet adhesion to immobilized fibrinogen screening assay; format: cell-based; details: for inhibition of platelet adhesion to fibrinogen: mean ± SD, five experiments
[4] = biological target: T1, αIIbβ3; experiment: Platelet aggregation induced by thrombin receptor–activating peptide; format: cell-based; details: 20 mM vs 1 mM Mg2+
[5] = biological target: T2, αIIbβ3 headpiece (Homo sapiens, UniProt P05106+P08514); experiment: Dynamic light scattering of soluble αIIbβ3 headpiece
Target sequence in this assay (P08514 32-652 limits assumed): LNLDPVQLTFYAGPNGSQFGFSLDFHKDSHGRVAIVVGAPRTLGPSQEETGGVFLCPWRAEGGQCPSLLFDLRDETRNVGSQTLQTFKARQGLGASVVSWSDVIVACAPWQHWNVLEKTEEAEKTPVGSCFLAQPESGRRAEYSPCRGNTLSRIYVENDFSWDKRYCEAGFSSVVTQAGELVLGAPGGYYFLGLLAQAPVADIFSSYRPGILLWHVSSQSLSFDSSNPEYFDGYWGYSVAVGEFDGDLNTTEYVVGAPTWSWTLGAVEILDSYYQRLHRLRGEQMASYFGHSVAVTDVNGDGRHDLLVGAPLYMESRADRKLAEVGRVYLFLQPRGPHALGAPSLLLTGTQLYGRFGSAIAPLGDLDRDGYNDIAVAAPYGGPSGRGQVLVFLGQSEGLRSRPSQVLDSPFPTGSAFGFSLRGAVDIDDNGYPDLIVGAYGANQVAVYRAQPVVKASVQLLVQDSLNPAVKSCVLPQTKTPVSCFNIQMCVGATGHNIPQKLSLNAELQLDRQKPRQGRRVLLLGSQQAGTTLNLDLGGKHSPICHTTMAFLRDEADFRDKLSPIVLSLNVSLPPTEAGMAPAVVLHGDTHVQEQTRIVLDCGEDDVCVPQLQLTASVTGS
Target sequence in this assay (P05106 27-498 limits assumed): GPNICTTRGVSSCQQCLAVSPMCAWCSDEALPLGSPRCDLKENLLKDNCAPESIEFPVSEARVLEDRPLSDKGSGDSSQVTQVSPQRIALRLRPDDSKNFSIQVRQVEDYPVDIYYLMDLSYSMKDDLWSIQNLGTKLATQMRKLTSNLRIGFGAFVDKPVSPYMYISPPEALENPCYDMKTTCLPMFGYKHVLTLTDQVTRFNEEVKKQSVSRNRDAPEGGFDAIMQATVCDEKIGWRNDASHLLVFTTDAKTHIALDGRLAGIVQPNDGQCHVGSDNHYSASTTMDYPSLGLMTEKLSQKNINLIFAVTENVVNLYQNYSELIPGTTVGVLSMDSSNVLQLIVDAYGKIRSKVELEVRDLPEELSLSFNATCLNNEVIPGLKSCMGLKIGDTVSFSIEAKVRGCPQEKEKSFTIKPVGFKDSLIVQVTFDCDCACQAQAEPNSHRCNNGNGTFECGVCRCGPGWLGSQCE

[6] = biological target: T1, αIIbβ3; experiment: αIIbβ3-mediated HEK293 cell adhesion to fibrinogen; format: cell-based; details: 100 μM; n = 4
[7] = biological target: T1, αIIbβ3; experiment: Platelet adhesion to fibrinogen at different Mg2+ concentrations; format: cell-based; details: for IC50: IC50, platelet adhesion to fibrinogen, 1 mM Ca2+, mean ± SD, three experiments
[8] = biological target: αVβ3 (Homo sapiens, UniProt P05106+P06756); experiment: αVβ3-mediated HEK293 cell adhesion to vitronectin; format: cell-based
[9] = system: normal human platelets; experiment: Recruitment of αIIbβ3-dependent patient IgG to drug-pretreated platelets; format: cell-based; details: for recruitment of patient IgG to platelets: all 5 tirofiban samples and 13 of 15 eptifibatide samples
Outline: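 Normal platelets were pretreated with test compound, then exposed to sera from patients with tirofiban- (5) or eptifibatide-induced (15) thrombocytopenia. Platelet-bound patient IgG was read as median MFI. Signals were compared with untreated control platelets and with eptifibatide-treated platelets.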

[10] = system: rat platelets; experiment: ADP-induced rat platelet aggregation; format: cell-based
[11] = system: recombinant human αIIbβ3; format: cell-based; details: going from 1 to 50 mM Mg2+
Outline: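 CHO-K cells stably expressing human αIIbβ3 were preincubated ±test compound for 30 min at each Mg²⁺ level (1 to 50 mM) plus 1 mM Ca²⁺. They were then exposed to PAC-1 (5 µg/ml) with activating mAb PT25-2 (5 µg/ml) for 30 min at 25°C, stained with PE anti-mouse IgM on ice for 30 min, and analysed by flow cytometry. Read-out was % MFI with vs without drug (n=3); IC50 was compared across Mg²⁺ levels.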

[12] = biological target: T1, αIIbβ3; experiment: ADP-induced platelet aggregation of platelet-rich plasma; format: cell-based
[13] = biological target: T2, αIIbβ3 headpiece; experiment: Gel filtration of soluble αIIbβ3 headpiece; details: for reduction in αIIbβ3 headpiece elution volume: Superdex 200
Target sequence in this assay (P08514 32-652 limits assumed): as the sequence (P08514 32-652 limits assumed) above
Target sequence in this assay (P05106 27-498 limits assumed): as the sequence (P05106 27-498 limits assumed) above

[14] = system: αIIbβ3; details: 25.6 mg/kg; cited from earlier work
[15] = biological target: αIIbβ3 ligand-induced binding sites (Homo sapiens, UniProt P05106+P08514); experiment: Induction of ligand-induced binding site; format: cell-based; details: for PMI-1 binding to platelets, % of amount bound in the presence of eptifibatide: αIIb LIBS mAb PMI-1, untreated 46 ± 5%; for PMI-1 binding to platelets, % of amount bound in the presence of eptifibatide / LIBS1 binding to platelets, % of amount bound in the presence of eptifibatide: eptifibatide = 100%; for AP5 binding to platelets, % of amount bound in the presence of eptifibatide: β3 LIBS mAb AP5, eptifibatide 10 μM = 100%, untreated 7 ± 3%; for LIBS1 binding to platelets, % of amount bound in the presence of eptifibatide: β3 LIBS mAb LIBS1, after 30 min, untreated 22 ± 3%
Outline: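 Flow-based binding of LIBS mAbs to platelets: AP5 (β3 PSI domain), LIBS1 (β3 distal leg) and PMI-1 (αIIb). Net normalized fluorescence was expressed relative to platelets treated with eptifibatide, set as 100%. For AP5 the reference was eptifibatide 10 µM, 30 min at 22°C. Replicates: n=5 for AP5, n=4 for PMI-1.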

[16] = system: mouse platelets; experiment: ADP-induced mouse platelet aggregation; format: cell-based
[17] = biological target: purified αIIbβ3 (Homo sapiens, UniProt P05106+P08514); experiment: Negative stain EM of αIIbβ3 nanodiscs
[18] = biological target: hαIIb/mβ3 (UniProt O54890+P08514); experiment: Aggregation of platelets from a mouse expressing human αIIb and mouse β3; format: cell-based
[19] = pKa by titration in water; format: physicochemical
[20] = biological target: T2, αIIbβ3 headpiece; experiment: X-ray crystallography of RUC-2–αIIbβ3 headpiece complex; details: determined by x-ray crystallography, PDB code 3T3M
[21] = 100 μM, first reactive eptifibatide-patient serum
[22] = read-out: inhibition of platelet adhesion to fibrinogen

Chain of αIIbβ3 ligand-induced binding sites (P08514 32-887 limits assumed): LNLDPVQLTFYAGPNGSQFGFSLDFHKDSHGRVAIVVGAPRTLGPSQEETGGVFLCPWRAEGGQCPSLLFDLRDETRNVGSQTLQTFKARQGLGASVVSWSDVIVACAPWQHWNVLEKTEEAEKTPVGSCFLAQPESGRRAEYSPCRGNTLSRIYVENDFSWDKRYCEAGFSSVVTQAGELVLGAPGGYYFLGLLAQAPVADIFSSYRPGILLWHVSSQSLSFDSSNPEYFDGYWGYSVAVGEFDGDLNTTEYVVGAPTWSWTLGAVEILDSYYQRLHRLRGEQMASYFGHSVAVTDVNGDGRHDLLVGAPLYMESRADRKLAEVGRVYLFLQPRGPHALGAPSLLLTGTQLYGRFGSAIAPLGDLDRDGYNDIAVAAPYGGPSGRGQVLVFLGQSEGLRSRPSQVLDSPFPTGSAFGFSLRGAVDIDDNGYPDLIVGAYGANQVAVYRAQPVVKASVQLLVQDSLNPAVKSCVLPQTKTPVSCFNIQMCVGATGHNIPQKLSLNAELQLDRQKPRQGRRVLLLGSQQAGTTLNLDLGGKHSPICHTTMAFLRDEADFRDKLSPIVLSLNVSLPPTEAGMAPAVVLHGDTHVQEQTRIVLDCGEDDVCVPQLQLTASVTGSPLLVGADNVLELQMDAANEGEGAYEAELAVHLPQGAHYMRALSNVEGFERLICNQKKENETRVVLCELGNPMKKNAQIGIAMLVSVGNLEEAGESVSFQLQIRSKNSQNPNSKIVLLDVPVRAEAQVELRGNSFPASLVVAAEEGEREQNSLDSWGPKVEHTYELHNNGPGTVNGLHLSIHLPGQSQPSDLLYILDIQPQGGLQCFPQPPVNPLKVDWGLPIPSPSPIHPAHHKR
Chain of αIIbβ3 ligand-induced binding sites (P08514 891-1039 partner limits assumed): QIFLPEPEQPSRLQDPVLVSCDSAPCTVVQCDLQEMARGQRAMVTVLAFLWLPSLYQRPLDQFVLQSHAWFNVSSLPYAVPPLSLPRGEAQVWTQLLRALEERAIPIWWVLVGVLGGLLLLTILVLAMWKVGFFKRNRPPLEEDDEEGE
Chain of αIIbβ3 ligand-induced binding sites (P05106 27-788): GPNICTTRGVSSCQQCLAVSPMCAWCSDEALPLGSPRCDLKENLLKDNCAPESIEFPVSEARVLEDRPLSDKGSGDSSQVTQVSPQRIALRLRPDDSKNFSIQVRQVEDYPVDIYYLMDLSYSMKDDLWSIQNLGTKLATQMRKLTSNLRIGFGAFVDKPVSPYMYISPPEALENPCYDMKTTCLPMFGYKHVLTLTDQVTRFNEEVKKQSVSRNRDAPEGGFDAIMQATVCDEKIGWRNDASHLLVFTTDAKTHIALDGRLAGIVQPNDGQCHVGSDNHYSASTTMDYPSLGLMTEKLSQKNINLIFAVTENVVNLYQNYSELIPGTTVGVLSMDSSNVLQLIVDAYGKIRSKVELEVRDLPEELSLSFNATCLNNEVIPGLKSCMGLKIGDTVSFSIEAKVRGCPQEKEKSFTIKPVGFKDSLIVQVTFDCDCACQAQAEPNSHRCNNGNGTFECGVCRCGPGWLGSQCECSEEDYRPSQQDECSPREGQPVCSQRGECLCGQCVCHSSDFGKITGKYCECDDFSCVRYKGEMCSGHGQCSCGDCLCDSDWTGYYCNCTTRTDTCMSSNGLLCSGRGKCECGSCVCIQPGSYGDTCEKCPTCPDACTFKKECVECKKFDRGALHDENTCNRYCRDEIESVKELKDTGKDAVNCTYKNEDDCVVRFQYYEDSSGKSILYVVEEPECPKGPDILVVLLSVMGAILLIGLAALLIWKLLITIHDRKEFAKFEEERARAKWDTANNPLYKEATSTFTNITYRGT
Chain of platelet αIIbβ3 (P08514 32-887 limits assumed): as the sequence (P08514 32-887 limits assumed) above
Chain of platelet αIIbβ3 (P08514 891-1039 partner limits assumed): as the sequence (P08514 891-1039 partner limits assumed) above
Chain of platelet αIIbβ3 (P05106 27-788): as the sequence (P05106 27-788) above

incremental fibrinogen binding ([2]; 1 μM): did not produce any incremental binding
fibrinogen binding to platelets (priming) ([2]; 5 μM): did not increase the fibrinogen binding
inhibition at 10 µM [3, 22]: 66 ± 10%
inhibition at 30 µM [3, 22]: 80 ± 13%
inhibition at 100 µM [3, 22]: 83 ± 7%
inhibitory effect on SFLLRN-induced platelet aggregation ([4]; 1 μM): clearly attenuated
increase in Stokes radius, DLS ([5]; 100 μM (near-saturating)): 0.16 nm
IC50 ([7]; 1 mM Mg2+): 0.29 ± 0.1 µM
IC50 ([7]; 20 mM Mg2+): 0.91 ± 0.21 µM
IC50 ([7]; 50 mM Mg2+): 1.3 ± 0.35 µM
decrease in affinity, platelet adhesion to fibrinogen ([7]; going from 1 to 50 mM Mg2+): ~ 80%
increase in IC50, platelet adhesion to fibrinogen ([7]; going from 1 to 50 mM Mg2+): ~ 4.5 fold
inhibition of aggregation of hαIIb/mβ3 mouse platelets [18]: essentially completely inhibited
increase of IC50 for PAC-1 binding ([11]; 1 mM Ca2+, activating mAb PT25-2): ~ 3.9 fold
IC50 [12]: 0.22 µM
inhibition of human platelet aggregation ([12]; 1 μM): nearly completely inhibited
increase in Stokes radius, gel filtration ([13]; 100 μM (near-saturating)): little or no increases
reduction in αIIbβ3 headpiece elution volume ([13]; 100 μM (near-saturating)): 0.07 mL
pKa ([19]; pKa 1 (primary amine)): 6.41
pKa ([19]; pKa 2 (piperazine nitrogen)): 8.08
PMI-1 binding to platelets, % of amount bound in the presence of eptifibatide [15]: 82 ± 13%
AP5 binding to platelets, % of amount bound in the presence of eptifibatide [15]: 18 ± 5%
LIBS1 binding to platelets, % of amount bound in the presence of eptifibatide [15]: 21 ± 3%
Molecule: NCC(=O)Nc1cccc(-c2nn3c(=O)cc(N4CCNCC4)nc3s2)c1 [RUC-2, 2-amino-N-(3-(5-oxo-7-(piperazin-1-yl)-5H-[1,3,4]thiadiazolo[3,2-a]pyrimidin-2-yl)phenyl)acetamide]
αIIbβ3-dependent platelet adhesion to fibrinogen in a screening assay [3]: RUC-2 inhibited αIIbβ3-dependent platelet adhesion to fibrinogen in a screening assay and αIIbβ3-dependent platelet aggregation. It was found to bind to the target via x-ray crystallography (PDB code 3T3M).
effect on αVβ3-mediated cell adhesion to vitronectin [8]: RUC-2 had minimal effect on αVβ3-mediated cell adhesion to vitronectin.
inhibition of platelet adhesion/aggregation to collagen ([1]; 1 to 100 μM): ~ 30%
further inhibition of adhesion/aggregation to collagen ([1]; RUC-2 combined with anti-αIIbβ3 antibody 10E5): did not further inhibit
platelet adhesion to collagen, microscopic analysis ([1]; decreased recruitment of additional platelets to adherent platelets): did not decrease platelet adhesion to collagen
recruitment of patient IgG to platelets ([9]; 3.9 μM): Neither RUC-1 nor RUC-2 induced recruitment of patient IgG
MFI increase as % of value with eptifibatide-treated platelets ([9]; 3.9 μM, first reactive eptifibatide-patient serum): 8%
inhibition of rat platelet aggregation induced by ADP ([10]; 1 μM): did not inhibit
reduction in affinity (PAC-1 binding) [11]: ~75%
αIIbβ3-dependent platelet aggregation [12]: RUC-2 inhibited αIIbβ3-dependent platelet adhesion to fibrinogen in a screening assay and αIIbβ3-dependent platelet aggregation. It was found to bind to the target via x-ray crystallography (PDB code 3T3M).
mechanism of inhibition [20]: Orthosteric inhibition at the RGD binding domain as determined by x-ray crystallography
inhibition of mouse platelet aggregation induced by ADP ([16]; 1 μM): did not inhibit

incremental fibrinogen binding ([2]; 1 μM): 34%
Molecule: N=C(N)NCCCC[C@@H]1NC(=O)CCSSC[C@@H](C(N)=O)NC(=O)[C@@H]2CCCN2C(=O)[C@H](Cc2c[nH]c3ccccc23)NC(=O)[C@H](CC(=O)O)NC(=O)CNC1=O [eptifibatide] ([Mpa][hArg]GDWPC-NH2; disulfide 1-7 (inferred))
shift of NIL value distribution of αIIbβ3 nanodiscs ([17]; dose-dependent, P < 0.001): shifted the distribution in a dose-dependent manner

incremental fibrinogen binding ([2]; 0.5 μM): 17%
inhibition at 10 µM [3, 22]: 87 ± 9%
increase in Stokes radius, DLS ([5]; 56 μM (near-saturating)): 0.45 nm
change of IC50 for PAC-1 binding [11]: completely unchanged
increase in Stokes radius, gel filtration ([13]; 56 μM (near-saturating)): 0.4 nm
reduction in αIIbβ3 headpiece elution volume ([13]; 56 μM (near-saturating)): 0.38 mL
Molecule: CCCCS(=O)(=O)N[C@@H](Cc1ccc(OCCCCC2CCNCC2)cc1)C(=O)O [tirofiban]
recruitment of patient IgG ([9]; the two eptifibatide-treated patient samples reactive with RUC compounds): able to recruit patient IgG

Further lines, the molecule ahead of its results:

Molecule: 10E5: anti-αIIbβ3 (αIIbβ3-specific) mAb
inhibition of platelet adhesion/aggregation to collagen ([1]; mAb, concentration not given): ~ 30%

Molecule: CCc1nn2c(=O)cc(N3CCNCC3)nc2s1 [RUC-1, reference compound]
incremental fibrinogen binding ([2]; 100 μM): 2%
inhibition of platelet adhesion to fibrinogen ([3]; 10 μM): 22 ± 8%
inhibition of platelet adhesion to fibrinogen ([3]; 30 μM): 38 ± 10%
inhibition of platelet adhesion to fibrinogen ([3]; 100 μM): 70 ± 15%
inhibitory effect on SFLLRN-induced platelet aggregation ([4]; 100 μM): much less evident
increase in Stokes radius, DLS ([5]; 500 μM (near-saturating)): 0.08 nm
inhibition of adhesion of HEK293 cells expressing αIIbβ3 to fibrinogen [6]: 55 ± 5%
increase in IC50 at higher Mg2+ concentrations, platelet adhesion to fibrinogen ([7]; compared with RUC-2): Neither RUC-1 nor tirofiban showed a comparable increase in IC50
inhibition of adhesion of HEK293 cells expressing αVβ3 to vitronectin ([8]; 100 μM, n = 4): 5 ± 7%
recruitment of patient IgG to platelets ([9]; 100 μM): Neither RUC-1 nor RUC-2 induced recruitment of patient IgG
MFI increase as % of value with eptifibatide-treated platelets [9, 21]: 13%
median MFI relative to control platelets [9, 21]: 6.8 times
recognition of pretreated platelets by patient serum ([9]; 100 μM, second reactive eptifibatide-patient serum): but not RUC-1
inhibition of rat platelet aggregation induced by ADP ([10]; 100 μM): did not inhibit
increase of IC50 for PAC-1 binding [11]: ~ 6%
inhibition of human platelet aggregation ([12]; 100 μM): nearly completely inhibited
IC50 ([12]; read-out: IC50, ADP-induced platelet aggregation, citrated PRP, ADP 5 μM, initial slope): 9.7 ± 1 µM
increase in Stokes radius, gel filtration ([13]; 500 μM (near-saturating)): little or no increases
reduction in αIIbβ3 headpiece elution volume ([13]; 500 μM (near-saturating)): 0.03 mL
antithrombotic effects in murine models in large and small blood vessels [14]: has antithrombotic effects
PMI-1 binding to platelets, % of amount bound in the presence of eptifibatide [15]: 73 ± 9%
AP5 binding to platelets, % of amount bound in the presence of eptifibatide [15]: 10 ± 4%
LIBS1 binding to platelets, % of amount bound in the presence of eptifibatide [15]: 18 ± 2%
inhibition of mouse platelet aggregation induced by ADP ([16]; 100 μM): did not inhibit
shift of NIL value distribution of αIIbβ3 nanodiscs ([17]; up to 100 μM, P = 0.23): neither RUC-1 at concentrations up to 100 μM nor RUC-2 at concentrations up to 10 μM produced a significant shift

Molecule: RGDS
incremental fibrinogen binding ([2]; 100 μM): 36%
